# Results published in ChEMBL document CHEMBL4610083, “Kendomycin Cytotoxicity against Bacterial, Fungal, and Mammalian Cells Is Due to Cation Chelation” (J Nat Prod, 2020).
# Activity calls are given as the source filed them. The rule behind the calls is not given here. Residues, ends and D or L forms follow the SMILES beside them. *: point of attachment. Cbz = O=C(OCc1ccccc1)*
# Experiments:
# [1] = Metal chelating activity assessed as compound-Fe2+ complex formation by UV-Vis spectrophotometric analysis
# Summary of the method: (§1)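 250 μM compound titrated with increasing metal concentrations and absorption spectra recorded. A320 measured in quadruplicate; averages fitted to a binding curve to give apparent Kapp.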
# [2] = Metal chelating activity assessed as compound-Cu2+ complex formation by UV-Vis spectrophotometric analysis; summary of the method: as §1
# [3] = tested on: Proteasome; assay: Inhibition of proteosome in HEK293T cells assessed as reduction in UbG76V-GFP degradation at 250 nM incubated for 4 hrs by flow cytometric analysis; conditions: Homo sapiens, HEK-293T
# [4] = tested on: Proteasome; assay: Inhibition of proteosome in human K562 cells assessed as reduction in UbG76V-GFP degradation at 2.5 to 10 uM incubated for 4 hrs by flow cytometric analysis
# Summary of the method: (§2)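 K562 cells carrying a lentivirally integrated, TRE2-driven UbG76V-GFP reporter. Reporter induced with 1 μg/mL doxycycline (final) 16 h before compound. Cells treated with compound or carrier for 4 h, then GFP fluorescence measured by flow cytometry.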
# [5] = tested on: HCT-116; assay: Inhibition of protein biogenesis in human HCT116 cells assessed as reduction in total protein level at 100 to 1000 nM preincubated for 30 mins followed by addition of 35S-labeled methionine/cysteine and measured after 90 mins by autoradiography; type: functional, cell-based
# Summary of the method: (§3)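 HCT116 cells seeded at 0.5 × 10^6/well and grown 24 h at 37 °C, 5% CO2. Washed, then given compound in Met/Cys-free DMEM for 30 min at 37 °C. Pulsed with 100 μCi 35S-Met/Cys for 90 min. Total protein taken by RIPA extraction of the cell pellet; secreted protein by TCA precipitation of the medium. Gels exposed to phosphor screens and scanned.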
# [6] = tested on: HCT-116; assay: Inhibition of protein biogenesis in human HCT116 cells assessed as reduction in secreted protein level at 100 to 1000 nM preincubated for 30 mins followed by addition of 35S-labeled methionine/cysteine and measured after 90 mins by autoradiography; type: functional, cell-based; summary of the method: as §3
# [7] = Metal chelating activity assessed as compound-Fe3+ complex formation by UV-Vis spectrophotometric analysis; summary of the method: as §1
# [8] = Metal chelating activity assessed as compound-calcium complex formation by UV-Vis spectrophotometric analysis
# [9] = Metal chelating activity assessed as compound-[…] complex formation by UV-Vis spectrophotometric analysis
# [10] = tested on: Bacillus subtilis; assay: Antibacterial activity against Bacillus subtilis assessed as reduction in microbial growth in presence of FeCl2 by serial dilution method; type: functional, organism-based
# Summary of the method: (§4)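 Mid-log cultures in LB back-diluted to low OD; 8-point compound serial dilution added, with or without freshly prepared 0.25 mM FeCl2 or 0.25 mM CuCl2. Incubation at 37 °C with orbital shaking at 1000 rpm. Cell density read as A600, duplicate data sets, inhibition curves fitted by regression.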
# [11] = tested on: Saccharomyces cerevisiae; assay: Antifungal activity against Saccharomyces cerevisiae assessed as reduction in microbial growth in presence of FeCl2; type: functional, organism-based
# Summary of the method: (§5)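 Single-colony inhibition on solid medium, with or without 1 mM FeCl2 or 0.25 mM CuCl2 in the agar. Colonies washed off the plates with PBS and cell density read as A600. Inhibition curves fitted by regression.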
# [12] = tested on: HCT-116; assay: Antiproliferative activity against human HCT116 cells assessed as reduction in cell viability incubated for 72 hrs in presence of FeCl2 by AlamarBlue assay; type: functional, cell-based
# Summary of the method: (§6)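 HCT116 cells in McCoy's 5A with 10% FBS, seeded at 2500 cells/well. Dosed 16 h after plating, with or without 0.5 mM FeCl2 or 0.5 mM CuCl2. After 72 h, 10% resazurin added for 4 h, then fluorescence read (ex 580/em 620 nm). Viability given as % of carrier growth; curves from quadruplicate technical replicates.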
# [13] = tested on: Bacillus subtilis; assay: Antibacterial activity against Bacillus subtilis assessed as reduction in microbial growth in presence of CuCl2 by serial dilution method; type: functional, organism-based; summary of the method: as §4
# [14] = tested on: Saccharomyces cerevisiae; assay: Antifungal activity against Saccharomyces cerevisiae assessed as reduction in microbial growth in presence of CuCl2; type: functional, organism-based; summary of the method: as §5
# [15] = tested on: HCT-116; assay: Antiproliferative activity against human HCT116 cells assessed as reduction in cell viability incubated for 72 hrs in presence of CuCl2 by AlamarBlue assay; type: functional, cell-based; summary of the method: as §6
# [16] = Binding affinity to Cu2+ ion assessed as compound-Cu2+ formation by 1H NMR spectroscopy
# [17] = Binding affinity to Fe2+ ion assessed as compound-Fe2+ formation by 1H NMR spectroscopy
# [18] = tested on: Proteasome; assay: Inhibition of proteosome in human K562 cells assessed as reduction in UbG76V-GFP degradation at 2 uM incubated for 4 hrs by flow cytometric analysis; summary of the method: as §2
# [19] = tested on: HCT-116; assay: Inhibition of protein biogenesis in human HCT116 cells assessed as reduction in total protein level preincubated for 30 mins followed by addition of 35S-labeled methionine/cysteine and measured after 90 mins by autoradiography; type: functional, cell-based
# Summary of the method: (§7)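 HCT116 cells seeded at 0.5 × 10^6 per well and grown 24 h at 37 °C, 5% CO2. After two washes, compound in DMEM lacking Met/Cys was added for 30 min at 37 °C, then 100 μCi 35S-Met/Cys for a further 90 min. Secreted protein was recovered from medium by TCA precipitation, total protein by RIPA extraction of washed cells. Gels were read by phosphor screen imaging.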
# [20] = tested on: HCT-116; assay: Inhibition of protein biogenesis in human HCT116 cells assessed as reduction in secreted protein level preincubated for 30 mins followed by addition of 35S-labeled methionine/cysteine and measured after 90 mins by autoradiography; type: functional, cell-based; summary of the method: as §7
smiles,measurement,setting,value
CC1=C2O[C@]3(O)C=C2C(=C(O)C1=O)[C@@H]1O[C@H](CC[C@H](C)/C=C(\C)C[C@@H](C)C[C@@H]3C)[C@H](C)[C@H](O)[C@H]1C,Activity,[1],Dose-dependent effect
same,Kapp,[1],19 µM
same,Activity,[2],Dose-dependent effect
same,Kapp,[2],48 µM
same,inhibition,[3],inactive
same,inhibition,[4],inactive
same,inhibition,[5],inactive
same,inhibition,[6],inactive
same,Activity,[7],Dose-dependent effect
same,Kapp,[7],76 µM
same,Activity,[8],inactive
same,Activity,[9],inactive
same,Activity,[10],inactive
same,Activity,[11],inactive
same,Activity,[12],inactive
same,Activity,[13],inactive
same,Activity,[14],inactive
same,Activity,[15],Active
same,Activity,[16],Active
same,Activity,[17],Active
CC(C)C[C@@H](C=O)NC(=O)[C@H](CC(C)C)NC(=O)[C@H](CC(C)C)NC(=O)OCc1ccccc1 (Cbz-Leu-Leu-Leu-aldehyde),inhibition,[3],Active
same,inhibition,[18],Active
C[C@@H]1C[C@@H]([C@H](O)CC2CC(=O)NC(=O)C2)C(=O)[C@@H](C)C1,inhibition,[19],Active
same,inhibition,[20],Active
